Test results from ChEMBL document CHEMBL4261510, “Synthesis of novel inhibitors of α-amylase based on the thiazolidine-4-one skeleton containing a pyrazole moiety and their configurational studies” (Medchemcomm, 2017).

Experiments:
[1] = biological target: Alpha amylase (Homo sapiens) (UniProt P0DUB6); assay: Inhibition of human alpha-amylase at 50 ug/ml using starch as substrate preincubated for 30 mins by 3,5-dinitrosalicylic acid color reagent based assay relative to control
Method in brief: (§1)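 Test samples were prepared as a DMSO stock of 10 mg/10 mL and assayed at 50, 100 and 200 μg mL–1. Enzyme was at 1 unit per mL in 20 mM sodium phosphate, pH 6.9. Sample and enzyme were incubated 30 min at 25 °C. DNSA colour reagent was added, then heated 15 min at 85 °C and read at 595 nm. Soluble potato starch (0.5–1% w/v) was the substrate. Inhibition % was taken against a DMSO control, with blanks correcting background.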

[2] = biological target: Alpha amylase (Homo sapiens) (UniProt P0DUB6); assay: Inhibition of human alpha-amylase at 200 ug/ml using starch as substrate preincubated for 30 mins by 3,5-dinitrosalicylic acid color reagent based assay relative to control; method in brief: as §1
[3] = biological target: Alpha amylase (Homo sapiens) (UniProt P0DUB6); assay: Inhibition of human alpha-amylase at 100 ug/ml using starch as substrate preincubated for 30 mins by 3,5-dinitrosalicylic acid color reagent based assay relative to control; method in brief: as §1

Sequence of Alpha amylase (Homo sapiens) (P0DUB6 whole entry, looked up): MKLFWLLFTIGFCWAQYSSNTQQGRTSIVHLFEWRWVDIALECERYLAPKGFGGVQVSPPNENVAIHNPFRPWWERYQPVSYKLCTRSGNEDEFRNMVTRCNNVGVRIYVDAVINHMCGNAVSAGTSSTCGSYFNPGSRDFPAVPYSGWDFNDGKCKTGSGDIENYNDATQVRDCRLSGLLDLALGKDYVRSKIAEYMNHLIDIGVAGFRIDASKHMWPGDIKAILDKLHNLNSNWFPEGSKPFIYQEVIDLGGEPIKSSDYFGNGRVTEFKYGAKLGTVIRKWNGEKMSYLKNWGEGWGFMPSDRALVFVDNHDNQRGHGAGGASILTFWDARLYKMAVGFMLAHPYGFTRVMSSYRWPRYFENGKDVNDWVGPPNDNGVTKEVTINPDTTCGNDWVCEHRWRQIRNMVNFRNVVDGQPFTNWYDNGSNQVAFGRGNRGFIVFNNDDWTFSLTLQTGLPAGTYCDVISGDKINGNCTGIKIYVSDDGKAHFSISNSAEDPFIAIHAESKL

Row | inhibition [1] [%] | inhibition [2] [%] | inhibition [3] [%] | Compound
1 | 52.1 | 97.4 | 72.9 | Cc1ccc(/N=C2/NC(=O)/C(=C/c3cn(-c4ccccc4)nc3-c3ccc(Br)cc3)S2)cc1
2 | 79.2 | 84 | 83.7 | Cc1ccc(/N=C2/NC(=O)/C(=C/c3cn(-c4ccccc4)nc3-c3ccc(C)cc3)S2)cc1
3 | 65.1 | 58 | 88.2 | Cc1ccc(/N=C2/NC(=O)/C(=C/c3cn(-c4ccccc4)nc3-c3ccc([N+](=O)[O-])cc3)S2)cc1
4 | 75.9 | 92.2 | 90 | COc1ccc(-c2nn(-c3ccccc3)cc2/C=C2\S/C(=N\c3ccc(C)cc3)NC2=O)cc1
5 | 77.1 | 78 | 81.6 | Cc1ccc(/N=C2/NC(=O)/C(=C/c3cn(-c4ccccc4)nc3-c3ccc(F)cc3)S2)cc1
6 | 48.1 | 84.3 | 81.6 | Cc1ccc(/N=C2/NC(=O)/C(=C/c3cn(-c4ccccc4)nc3-c3ccccc3)S2)cc1
7 | 50.9 | 75 | 81.1 | Cc1ccc(/N=C2/NC(=O)/C(=C/c3cn(-c4ccccc4)nc3-c3ccc(Cl)cc3)S2)cc1
8 | 48.6 | 63.7 | 53.8 | C[C@H]1O[C@H](O[C@H]2[C@H](O)[C@@H](O)[C@@H](O[C@H]3[C@H](O)[C@@H](O)C(O)O[C@@H]3CO)O[C@@H]2CO)[C@H](O)[C@@H](O)[C@@H]1N[C@H]1C=C(CO)[C@@H](O)[C@H](O)[C@H]1O (some centres undefined)
